Reference: ChEMBL document CHEMBL3580559, “Antimalarial 5,6-Dihydro-α-pyrones from Cryptocarya rigidifolia: Related Bicyclic Tetrahydro-α-Pyrones Are Artifacts1” (J Nat Prod, 2015)

Tests used:
Plasmodium falciparum = test: Antimalarial activity against chloroquine/mefloquine-resistant Plasmodium falciparum Dd2 incubated for 72 hrs by SYBR green I-based fluorescence assay; format: functional, organism-based; conditions: Dd2, 72 h
Summary of the method: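 Parasite growth of P. falciparum Dd2 (chloroquine/mefloquine-resistant) measured after 72 h compound treatment with the SYBR green I-based fluorescence assay; artemisinin run as positive control; IC50 values reported.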

A2780 = test: Antiproliferative activity against human A2780 cells assessed as inhibition of cell growth incubated for 2 days by alamar blue assay; format: cell-based; conditions: A2780, 48 h

SMILES: CCCCCCCCCCCCC[C@@H](O)C[C@H]1CC=CC(=O)O1
- IC50 (Plasmodium falciparum): 9.2 µM
- IC50 (A2780): > 10 µM

SMILES: CCCCCCCCCCCCCCC[C@@H](O)C[C@H](O)C[C@H]1CC=CC(=O)O1
- IC50 (Plasmodium falciparum): 5.8 µM
- IC50 (A2780): > 10 µM

SMILES: CCCCCC/C=C\CCCCCCC[C@@H](O)C[C@H]1CC=CC(=O)O1
- IC50 (Plasmodium falciparum): 5.5 µM
- IC50 (A2780): 8.6 µM

SMILES: CCCCCCCC/C=C\CCCCCCC[C@H](O)C[C@H]1CC=CC(=O)O1
- IC50 (Plasmodium falciparum): 7.4 µM
- IC50 (A2780): > 10 µM

SMILES: CCCCCCCC(O)CCCCCCC/C=C/[C@H](O)C[C@H]1CC=CC(=O)O1 (stereo partly drawn)
- IC50 (Plasmodium falciparum): 9 µM
- IC50 (A2780): > 10 µM

SMILES: CCCCCCCC/C=C\CCCCCC(O)CC1C[C@H]2C[C@H](CC(=O)O2)O1 (stereo partly drawn)
- IC50 (Plasmodium falciparum): 4 µM
- IC50 (A2780): > 10 µM

SMILES: CCCCCCCCCCC/C=C\CCCCCCCC1C[C@H]2C[C@H](CC(=O)O2)O1 (stereo partly drawn)
- IC50 (Plasmodium falciparum): 6 µM
- IC50 (A2780): > 10 µM

SMILES: CCCCCCCCCCCCC(O)CC1C[C@H]2C[C@H](CC(=O)O2)O1 (stereo partly drawn)
- IC50 (Plasmodium falciparum): > 10 µM
- IC50 (A2780): > 10 µM

SMILES: CCCCCCCCCCCCCCC[C@@H](O)C[C@H]1C[C@H]2C[C@H](CC(=O)O2)O1
- IC50 (Plasmodium falciparum): > 10 µM
- IC50 (A2780): > 10 µM

SMILES: CCCCCC/C=C\CCCCCCC[C@@H]1C[C@H]2C[C@H](CC(=O)O2)O1
- IC50 (Plasmodium falciparum): > 10 µM
- IC50 (A2780): > 10 µM

SMILES: CCCCCCCC(O)CCCCCCC/C=C/[C@H]1C[C@H]2C[C@H](CC(=O)O2)O1 (stereo partly drawn)
- IC50 (Plasmodium falciparum): > 10 µM
- IC50 (A2780): > 10 µM

SMILES: C[C@@H]1CC[C@H]2[C@@H](C)C(=O)O[C@@H]3O[C@@]4(C)CC[C@@H]1[C@]32OO4 [ARTEMISININ]
- IC50 (Plasmodium falciparum): 0.007 µM
